Screens deposited in PubChem by Johns Hopkins Ion Channel Center.
Compounds with a hit are over-represented: about 3.5% of the library has one in this group of screens.
MrgX1 antagonist = antagonists of human MrgX1 receptor, primary screen, HEK293 cells, Fluo-4 calcium flux; BAM8-22 antagonism; hits give low values; B-score at 10 µM; hit rate 1.3% among 310,000; AID 588676, 2011;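 active = calcium-response B-score plate-corrected more than 3 library SD below zero, starting fluorescence within 5 deviations, no agonist response on first addition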;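 also: peak minus trough fluorescence over baseline after final BAM8-22 challenge near maximal dose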
Target sequence (Q96LB2 whole entry, looked up): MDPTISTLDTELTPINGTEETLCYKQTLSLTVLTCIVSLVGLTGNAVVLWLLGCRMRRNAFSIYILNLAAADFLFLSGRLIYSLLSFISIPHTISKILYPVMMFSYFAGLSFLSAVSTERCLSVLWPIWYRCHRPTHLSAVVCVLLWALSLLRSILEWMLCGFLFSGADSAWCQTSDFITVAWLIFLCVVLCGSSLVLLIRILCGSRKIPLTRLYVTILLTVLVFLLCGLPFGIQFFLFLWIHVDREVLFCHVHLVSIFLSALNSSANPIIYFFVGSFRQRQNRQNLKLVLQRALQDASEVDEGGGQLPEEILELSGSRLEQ
RGS4 block = RGS4 inhibitors, primary screen, cell-based, HEK293 M3R inducible RGS4, calcium flux; Fluo-4 calcium flux; hits give high values; triggered by carbachol at its EC20; B-score at 10 µM; hit rate 0.45% among 310,000;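 active = B-score, a plate-corrected calcium signal, over three deviations above library mean, with baseline fluorescence within five deviations of library mean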;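 also: RGS4 expression induced by doxycycline in cells with stable M3 receptor; B-score is computed from the integrated fluorescence ratio over baseline after carbachol; higher B-score means a larger calcium signal and so more RGS4 inhibition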
Target sequence (P49798 whole entry, looked up): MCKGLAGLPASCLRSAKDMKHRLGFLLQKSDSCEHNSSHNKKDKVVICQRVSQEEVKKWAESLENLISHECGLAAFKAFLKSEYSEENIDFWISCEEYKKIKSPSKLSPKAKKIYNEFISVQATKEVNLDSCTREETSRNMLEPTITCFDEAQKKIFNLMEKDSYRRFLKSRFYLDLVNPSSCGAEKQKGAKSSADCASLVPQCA
MrgX1 agonist = agonists of human MrgX1 receptor, primary screen, HEK293 cells, Fluo-4 calcium flux; B-score at 10 µM; hit rate 0.44% among 310,000; AID 588627, 2011; Fluo-4 calcium fluorescence, agonist mode; hits give high values; Mas-related G-protein coupled receptor member X1 (Homo sapiens), Q96LB2;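 active = calcium response B-score plate-corrected fluorescence ratio at least 3 library SD, with starting fluorescence B-score inside 5 SD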
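Assay system: stable human MrgX1 HEK293 cell line. Quantity: 15,000 cells per well. Schedule: cells plated overnight, dye loaded 0.5 h 37 °C, 0.5 h room temperature. Detection: Fluo-4 NW calcium-flux fluorescence, kinetic read. Read-out basis: peak-minus-minimum fluorescence over baseline, converted to B scores. Control set: positive and negative control wells on each plate.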
RGS4 pot = RGS4 potentiators or activators, primary screen, cell-based, HEK293 M3R inducible RGS4, calcium flux | carbachol calcium flux Fluo4; hits give low values | hit rate 0.92% among 310,000 | B-score at 10 µM;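 active = B-score of the integrated calcium signal more than 4 SD below the library mean, with starting fluorescence not abnormally high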;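 also: negative B-score means reduced calcium response which marks RGS4 activation or potentiation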
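Material: M3R-expressing HEK293 line, RGS4 induced by doxycycline | Schedule: Overnight RGS4 induction, 30 min dye load 37 °C, 20 min compound RT | Measured by: Fluo4 fluorescence kinetic imaging of calcium | Read-out: Integrated calcium ratio converted to B score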
MrgX1 allo act = positive allosteric modulators of MrgX1, primary screen, HEK293 cells, Fluo-4 calcium flux; Mas-related G-protein coupled receptor member X1 (Homo sapiens), Q96LB2; FDSS; hits give high values; B-score at 10 µM; hit rate 0.63% among 310,000; AID 588675, 2011;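 active = plate-corrected calcium response at least 3 library SD above typical, normal starting fluorescence, not activating the receptor alone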;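 also: compound read alongside a low EC10 to EC30 dose of BAM8-22 agonist; peak minus trough fluorescence over baseline measured at the second addition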
RGS4 inh valid = enhanced carbachol calcium response, M3R/RGS4 cells, RGS4 inhibitor project, cell-based, validation screen, HEK293 M3R/RGS4, calcium flux. shares compounds with RGS4 block. carbachol calcium Fluo-4 fluorescence; carbachol added at its EC20; 0 = buffer wells, 100 = carbachol control. calcium response, % at 10 µM. hit rate 65% among 1,700;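 active = duplicate-averaged calcium response above the buffer-only control mean plus 5 SD of those controls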;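 also: integrated fluorescence ratio F max minus min over baseline F0; higher response in RGS4-induced cells means RGS4 inhibition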
RGS4 uninduced = carbachol calcium response in non-induced M3R cells, confirmation, counter-screen for RGS4 inhibitor project, cell-based, HEK293 M3R; activity (percent), % at 10 µM; carbachol calcium Fluo-4; submaximal (EC20) carbachol stimulus; buffer wells 0%, carbachol control wells 100%; hit rate 20% among 1,900; shares compounds with RGS4 block; call rule not given here;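 also: RGS4 induction absent so cells express M3R without RGS4; higher means more calcium signal and flags a non-specific hit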
M3R basal Ca ctr = signal in non-induced cells without carbachol, RGS4 inhibitor counter-screen; calcium response (agonist-mode artifact), % at 10 µM; HEK293 M3R/RGS4 non-induced, Fluo-4 calcium, no carbachol; normalised: buffer wells 0%, carbachol wells 100%; hit rate 22% among 1,900; shares compounds with RGS4 block;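 active = duplicate-averaged calcium rise in uninduced cells above buffer wells' mean plus 5 SD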
Starred values were filed as active, the others as inactive; i = inactive; . = no result shown.

SMILES	MrgX1 antagonist	RGS4 block	MrgX1 agonist	RGS4 pot	MrgX1 allo act	RGS4 inh valid	RGS4 uninduced	M3R basal Ca ctr
Fc1ccc(-c2csc(Nc3ccccn3)n2)cc1	i	i	i	i	i	i	i	i
Cc1cccc(C2c3[nH]c4ccccc4c3CCN2C(=O)Cc2nc(-c3ccccc3)n[nH]2)n1 (stereo not drawn)	i	5.7*	i	i	i	10%*	i	i
O=C(CCNS(=O)(=O)c1ccc(Br)cc1)NC1CCCCC1	i	i	i	i	i	.	.	.
O=c1[nH]c2cc3c(cc2cc1CN(Cc1cccs1)Cc1nnnn1Cc1ccco1)OCCO3	i	7*	i	i	i	i	i	i
CN(Cc1ccccc1)S(=O)(=O)c1ccc(Cl)nc1	i	i	i	i	i	.	.	.
CCC(=O)Nc1ccc2c(c1)nc(CCNC(=O)c1ccco1)n2C	i	i	i	i	i	.	i	i
CCOC(=O)c1cc(C)sc1NC(=S)Nc1ccccc1	i	i	i	i	i	.	.	.
CCC1COCCS(=O)(=O)N1Cc1cccc(Cl)c1 (stereo not drawn)	i	i	i	i	i	.	.	.
O=C(CN(C(=O)CNS(=O)(=O)c1ccc(F)cc1)c1ccccc1)NCc1ccco1	i	i	i	i	i	i	i	i
CCCC1S/C(=N/N=C/c2cccs2)NC1=O (stereo not drawn)	i	i	i	i	i	.	i	i
CCOc1ccc(-c2nnc(Nc3ccc(OC)c(C(=O)N4CCCCC4)c3)c3ccccc23)cc1	i	i	i	i	i	i	i	i
N#Cc1ccc(/C=C/C(=O)c2ccco2)cc1	i	i	i	i	i	.	.	.
Cc1c2ccccc2nc2c(F)c(NC(C)C)c(F)c(F)c12	i	i	i	i	i	.	.	.
CCC1(CC)Cc2ccccc2-c2nc(NCCO)[nH]c(=O)c21	i	26*	i	i	i	101%*	84%*	i
O=[N+]([O-])c1nn(-c2ccc(Cl)cc2)n(O)c1=NCc1ccccc1Cl	i	i	i	i	i	.	.	.
COc1cccc(CC(NC(C)=O)C(=O)NC2CCN(S(=O)(=O)c3ccc(NC(C)=O)cc3)CC2)c1OC (stereo not drawn)	i	i	i	i	i	.	.	.
COc1ccc(NS(=O)(=O)c2ccc(Cl)c(N)c2)cc1Br	i	8.6*	i	i	i	15%*	32%*	i
Cc1ccc(N2C(=O)[C@@H]3C(C(=O)C(c4ccccc4)c4ccccc4)=NN[C@@H]3C2=O)cc1	i	7.2*	i	i	i	29%*	102%*	i
C=CC(C)(C)c1c(O)c(CC=C(C)C)c(O)c2c(=O)c3ccc(O)c(O)c3oc12	i	6*	i	i	i	9.5%*	i	i
O=C(Cc1cccs1)Nc1nnc(SCC(=O)N2CCCCC2)s1	i	i	i	i	i	.	.	.
O=C1c2[nH]nc(-c3ccccc3O)c2C(c2ccccc2F)N1Cc1ccco1 (stereo not drawn)	i	16*	i	i	i	34%*	40%*	i
Oc1c(Br)cc(Br)cc1CNc1ccc(F)cc1	i	6.5*	i	i	i	i	i	i
COc1cc(/C=N/NC(=O)c2cc(-c3c(C)nn(-c4ccccc4)c3C)n[nH]2)ccc1O	i	i	i	i	i	.	.	.
CCOC(=O)N1CCC(N2C(=O)c3ccccc3C2Nc2ccc(Cl)cn2)CC1 (stereo not drawn)	i	i	i	i	i	.	.	.
CCCN(C(=O)Cc1c(C(=O)O)n(C)c2ccccc12)c1cccc(C)c1	i	6.2*	i	i	i	12%*	68%*	12%*
SMILES	MrgX1 antagonist	RGS4 block	MrgX1 agonist	RGS4 pot	MrgX1 allo act	RGS4 inh valid	RGS4 uninduced	M3R basal Ca ctr
CCNc1cccc2c1C(=O)N(C)C2=O	i	i	i	i	i	.	.	.
COc1ccccc1NS(=O)(=O)c1ccc(C)c(C(N)=O)c1	i	i	i	i	i	.	.	.
COc1ccc(/C=C2/SC(=O)N(CCNC(=O)C3COc4ccccc4O3)C2=O)cc1 (stereo not drawn)	i	i	i	i	i	.	.	.
O=C(C1CCN(S(=O)(=O)N2CCC3(CC2)OCCO3)CC1)N1CCCCC1	i	i	i	i	i	.	.	.
ONc1cccnc1-n1nc(C(F)(F)F)cc1C(F)(F)F	i	i	i	i	i	.	.	.
CCN1CCc2c(sc(NC(=O)C3CCCCC3)c2C(=O)OC)C1	i	i	i	i	i	.	.	.
COc1ccc(C=C2C(=O)c3ccccc3C2=O)cc1O	i	i	i	i	i	.	.	.
Cc1ccsc1/C=N/NC(=S)NCc1ccccc1	i	i	i	i	i	.	i	i
COc1ccc(Cn2c(=O)c3[nH]cnc3n(-c3ccccc3C)c2=O)cc1	i	7.8*	i	i	i	15%*	38%*	i
CCOc1ccc(C/C(O)=C2\C(=O)CC(C)(C)CC2=NCC(=O)O)cc1OCC	i	i	i	i	i	.	.	.
Cc1cc(NS(=O)(=O)c2ccc(Nc3nc(-c4sc(N)nc4C)cs3)cc2)no1	i	i	i	i	i	.	.	.
O=[N+]([O-])c1ccc(-c2nn(-c3ccccc3)cc2/C=N/n2c(-c3ccncc3)n[nH]c2=S)cc1	i	i	i	i	i	i	i	i
Cc1ccc(C(C[N+](=O)[O-])c2c(C)[nH]n(-c3ccccc3)c2=O)cc1 (stereo not drawn)	i	6.7*	36*	i	i	7.0%*	32%*	17%*
